Experiments:
[1] = Drug metabolism in C57BL/6J mouse primary hepatocytes assessed as Cytochrome P450-mediated formation of 12-OHD2NVP at 10 uM incubated for 24 hrs by uHPLC-MS analysis; assay type: ADME, cell-based
Method in brief: (§1)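 Fresh hepatocytes from male C57BL/6J mice (8–13 weeks), adhered overnight, then 10 μM substrate or vehicle (0.1% DMSO) for 24 h. Medium extracted with acetonitrile (50% final), dried, reconstituted in methanol; uHPLC-Orbitrap targeted SIM plus PRM (monooxygenated metabolites) or high-resolution ions (O-glucuronides, 459.1510/462.1700 ±5 ppm); four experimental replicates.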

Hepatocyte [2] = experiment: Induction of change in DERA protein expression in human primary hepatocytes at 10 uM incubated for 48 hrs by relative-quantitation label-free proteomics analysis relative to NVP; assay type: cell-based
Method in brief: (§2)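 Cryoplateable pooled human hepatocytes (10 mixed-sex donors per pool; three pools), adhered overnight, then given fresh medium containing compound (10 μM), NVP (10 μM) or vehicle (0.1% DMSO) for 48 h. Lysate reduced (DTT) and alkylated (iodoacetamide), acetone-precipitated and digested with trypsin. Label-free Top10 nanoLC-MS with precursor ion area quantitation; unpaired t test P values, Cohen's d effect size.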

Hepatocyte [3] = experiment: Induction of change in NOL6 protein expression in human primary hepatocytes at 10 uM incubated for 48 hrs by relative-quantitation label-free proteomics analysis relative to NVP; assay type: cell-based; method in brief: as §2
[4] = Drug metabolism in human primary hepatocytes assessed as O-GlucNVP metabolite formation at 10 uM incubated for 24 hrs by uHPLC-MS analysis; assay type: ADME, cell-based, Hepatocyte
Method in brief: (§3)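 Cryoplateable pooled human hepatocytes (10 mixed-sex donors per pool, three lots), adhered overnight, then 10 μM substrate or vehicle (0.1% DMSO) for 24 or 48 h in InVitroGRO CP medium. Medium extracted with 50% acetonitrile, dried, reconstituted in methanol; uHPLC-Orbitrap MS/MS for monooxygenated metabolites, high-resolution MS for O-glucuronide.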

Hepatocyte [5] = experiment: Induction of change in Gapdh protein expression in C57BL/6J mouse primary hepatocytes at 400 uM incubated for 8 hrs by relative-quantitation label-free proteomics analysis relative to NVP; assay type: cell-based
Method in brief: (§4)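 Fresh primary hepatocytes from male C57BL/6J mice aged 8–13 weeks, adhered overnight, then given fresh medium containing compound (400 μM), NVP (400 μM) or vehicle (0.2% DMSO) for 8 h. Lysate reduced (DTT) and alkylated (iodoacetamide), acetone-precipitated and digested with trypsin. Label-free Top10 nanoLC-MS with precursor ion area quantitation; unpaired t test P values, Cohen's d effect size.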

Hepatocyte [6] = experiment: Induction of change in KlAA2013 protein expression in human primary hepatocytes at 10 uM incubated for 48 hrs by relative-quantitation label-free proteomics analysis relative to NVP; assay type: cell-based; method in brief: as §2
Cytochrome P450 [7] = experiment: Drug metabolism in human primary hepatocytes assessed as Cytochrome P450-mediated formation of 8-OHNVP at 10 uM incubated for 24 to 48 hrs by uHPLC-MS analysis; assay type: ADME, cell-based; method in brief: as §3
Cytochrome P450 [8] = experiment: Drug metabolism in human liver microsomes assessed as Cytochrome P450-mediated formation of 12-OHNVP by measuring Kcat/Km ratio in presence of NADPH regenerating reagents by uHPLC-MS/MS analysis
Method in brief: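 Pooled human liver microsomes (2.5 mg/mL) in potassium phosphate; substrate (1–400 μM) prewarmed 5 min at 37 °C with NADPH-regenerating system, started with microsomes, 30 min at 37 °C. 12-OH product quantified by uHPLC-MS/MS Orbitrap against 12-OHNVP standard curve made in microsomes without NADPH. Kcat/Km taken as slope of linear rate vs substrate fit at nonsaturating 0–50 μM.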

Hepatocyte [9] = experiment: Induction of change in Fam120A protein expression in C57BL/6J mouse primary hepatocytes at 400 uM incubated for 8 hrs by relative-quantitation label-free proteomics analysis relative to NVP; assay type: cell-based; method in brief: as §4
Hepatocyte [10] = experiment: Induction of change in CYB5A protein expression in human primary hepatocytes at 10 uM incubated for 48 hrs by relative-quantitation label-free proteomics analysis relative to NVP; assay type: cell-based; method in brief: as §2
Hepatocyte [11] = experiment: Induction of change in CYC1 protein expression in human primary hepatocytes at 10 uM incubated for 48 hrs by relative-quantitation label-free proteomics analysis relative to NVP; assay type: cell-based; method in brief: as §2
Cytochrome P450 [12] = experiment: Drug metabolism in human primary hepatocytes assessed as Cytochrome P450-mediated formation of 3-OHNVP at 10 uM incubated for 24 to 48 hrs by uHPLC-MS analysis; assay type: ADME, cell-based; method in brief: as §3
Hepatocyte [13] = experiment: Induction of change in EXOSC1 protein expression in human primary hepatocytes at 10 uM incubated for 48 hrs by relative-quantitation label-free proteomics analysis relative to NVP; assay type: cell-based; method in brief: as §2
Hepatocyte [14] = experiment: Induction of change in Igfbp1 protein expression in C57BL/6J mouse primary hepatocytes at 400 uM incubated for 8 hrs by relative-quantitation label-free proteomics analysis relative to NVP; assay type: cell-based; method in brief: as §4
[15] = Drug metabolism in C57BL/6J mouse primary hepatocytes assessed as 12-O-GlucD2NVP metabolite formation at 10 uM incubated for 24 hrs by uHPLC-MS analysis; assay type: ADME, cell-based, Hepatocyte; method in brief: as §1
Hepatocyte [16] = experiment: Induction of change in Slc22a28 protein expression in C57BL/6J mouse primary hepatocytes at 400 uM incubated for 8 hrs by relative-quantitation label-free proteomics analysis relative to NVP; assay type: cell-based; method in brief: as §4
Hepatocyte [17] = experiment: Induction of change in MSRA protein expression in human primary hepatocytes at 10 uM incubated for 48 hrs by relative-quantitation label-free proteomics analysis relative to NVP; assay type: cell-based; method in brief: as §2
Cytochrome P450 1A1 = target: T1, Cytochrome P450 1A1 (Homo sapiens, UniProt P04798); experiment: Drug metabolism assessed as human CYP1A1-mediated formation of 12-OHNVP at 10 uM pre-incubated for 30 mins followed by addition of NADPH regenerating reagents by uHPLC-MS analysis; assay type: ADME; details: recombinant enzyme
T1 sequence (P04798 whole entry): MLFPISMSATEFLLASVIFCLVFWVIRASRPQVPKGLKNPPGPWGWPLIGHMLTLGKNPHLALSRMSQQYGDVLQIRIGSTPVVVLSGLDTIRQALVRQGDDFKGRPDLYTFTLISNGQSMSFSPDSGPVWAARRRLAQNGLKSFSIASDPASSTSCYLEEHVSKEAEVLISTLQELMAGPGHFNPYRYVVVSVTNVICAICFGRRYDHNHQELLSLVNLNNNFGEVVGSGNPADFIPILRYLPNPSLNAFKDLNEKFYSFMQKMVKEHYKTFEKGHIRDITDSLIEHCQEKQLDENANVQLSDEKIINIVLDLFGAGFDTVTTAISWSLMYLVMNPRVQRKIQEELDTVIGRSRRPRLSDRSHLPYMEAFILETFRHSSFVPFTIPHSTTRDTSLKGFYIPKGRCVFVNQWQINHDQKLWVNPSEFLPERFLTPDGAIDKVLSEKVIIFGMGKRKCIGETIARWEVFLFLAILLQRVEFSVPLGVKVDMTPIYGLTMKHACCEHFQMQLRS
Method in brief: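 Insect-cell microsomes with single cDNA-expressed human P450 (100 nM) in 0.1 M potassium phosphate; 10 μM substrate prewarmed 5 min at 37 °C with NADPH-regenerating system, reaction started by adding microsomes; 30 min at 37 °C, 0.1% DMSO. Stopped, dried, reconstituted in methanol; triple-quadrupole SRM (12-OH 283.1→223.0, 2-OH 283.1→160.9, 3-OH 283.1→241.9), peak height; three replicates, mean ± SD.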

With `[2H]C([2H])([2H])c1ccnc2c1NC(=O)c1cccnc1N2C1CC1` the Drug metabolism [1] was “Metabolite_Detected”, the “fold change (FC)” value (Hepatocyte [2]) was -1.63 and the “fold change (FC)” value (Hepatocyte [3]) was -1.85. For the same compound, the Drug metabolism [4] was “Metabolite_Detected”, the “fold change (FC)” value (Hepatocyte [5]) was 1.4 and the “fold change (FC)” value (Hepatocyte [6]) was 1.36. The Drug metabolism (Cytochrome P450 [7]) was “Metabolite_Notdetected”, the Kcat/Km (Cytochrome P450 [8]) was 0.153 M⁻¹ s⁻¹ and the “fold change (FC)” value (Hepatocyte [9]) was 2.06. For the same compound, the “fold change (FC)” value (Hepatocyte [10]) was -1.5, the “fold change (FC)” value (Hepatocyte [11]) was -1.4 and the Drug metabolism (Cytochrome P450 [12]) was “Metabolite_Detected”. For the same compound, the “fold change (FC)” value (Hepatocyte [13]) was -2.73, the “fold change (FC)” value (Hepatocyte [14]) was 4.7 and the Drug metabolism [15] was “Metabolite_Notdetected”. For the same compound, the “fold change (FC)” value (Hepatocyte [16]) was -1.66, the “fold change (FC)” value (Hepatocyte [17]) was -2.05 and the Drug metabolism (Cytochrome P450 1A1) was “Metabolite_Detected”.

From ChEMBL document CHEMBL4613248, “Twelfth-Position Deuteration of Nevirapine Reduces 12-Hydroxy-Nevirapine Formation and Nevirapine-Induced Hepatocyte Death” (J Med Chem, 2020)
